Results published in ChEMBL document CHEMBL1135528, “Monocyclic human tachykinin NK-2 receptor antagonists as evolution of a potent bicyclic antagonist: QSAR and site-directed mutagenesis studies” (J Med Chem, 2002).
Where a chain is given by its changes, count along the chain named. Calls of active or inactive are those of the source. The calls are words filed in the database; no cut-off is given here. Where a SMILES comes first, the peptide text is derived from it. Bridges are numbered along the chain shown (N, C = ends). [ ]: non-standard residue; d: D form. The star is where a group is joined. NH(β-GlcNAc) = CC(=O)N[C@@H]1[C@@H](O)[C@H](O)[C@@H](CO)O[C@H]1N*; Dap = NC[C@H](N)C(=O)O

Tests used:
[1] = system: Substance-K receptor (Homo sapiens), P21452 [N110A]; experiment: Binding affinity against N110A human neurokinin-2 receptor (hNK-2R) using [3H]nepadutant as a radioligand; UB is Undetectable Binding
Chain of Substance-K receptor (Homo sapiens), P21452 [N110A] (P21452 whole entry N110A): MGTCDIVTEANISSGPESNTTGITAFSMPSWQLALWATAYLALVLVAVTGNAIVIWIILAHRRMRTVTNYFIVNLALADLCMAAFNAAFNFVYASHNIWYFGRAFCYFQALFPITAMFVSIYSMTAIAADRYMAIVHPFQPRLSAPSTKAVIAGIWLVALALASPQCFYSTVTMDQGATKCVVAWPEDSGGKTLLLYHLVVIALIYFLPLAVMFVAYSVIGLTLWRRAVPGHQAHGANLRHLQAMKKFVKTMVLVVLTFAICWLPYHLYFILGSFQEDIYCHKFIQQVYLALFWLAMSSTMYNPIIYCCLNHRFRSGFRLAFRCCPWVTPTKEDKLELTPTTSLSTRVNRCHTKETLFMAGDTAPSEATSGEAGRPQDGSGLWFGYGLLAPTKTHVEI
Procedure, shortened: (§1)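 Membranes from cells stably transfected with wild-type or mutant hNK-2R, incubated with [3H]nepadutant for 60 min at 20 °C in 50 mM Tris-HCl pH 7.4 containing peptidase inhibitors, 150 mM NaCl, 5 mM MnCl2 and 1 g/L BSA. Competitors ranged 0.3 pM–10 μM. Nonspecific binding was defined with 1 mM unlabeled ligand. Bound label was collected by filtration and counted. Means from ≥3 duplicate experiments.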

[2] = system: T1, Substance-K receptor (Homo sapiens), P21452 [Y266F]
T1 sequence (whole entry): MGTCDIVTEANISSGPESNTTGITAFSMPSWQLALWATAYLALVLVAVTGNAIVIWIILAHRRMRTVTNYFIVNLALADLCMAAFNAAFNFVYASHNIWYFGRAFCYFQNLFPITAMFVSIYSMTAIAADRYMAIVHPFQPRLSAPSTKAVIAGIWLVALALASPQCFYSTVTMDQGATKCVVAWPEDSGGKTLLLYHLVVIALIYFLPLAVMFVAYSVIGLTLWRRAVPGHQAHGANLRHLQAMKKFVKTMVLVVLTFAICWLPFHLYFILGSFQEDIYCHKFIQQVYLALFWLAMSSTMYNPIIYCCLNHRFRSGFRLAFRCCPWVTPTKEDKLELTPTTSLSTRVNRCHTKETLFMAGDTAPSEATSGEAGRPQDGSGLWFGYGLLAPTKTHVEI

[3] = molecular target: T2, Substance-K receptor (Homo sapiens) (UniProt P21452); experiment: Binding affinity against wild type human Wild-type tachykinin receptor 2 (hNK-2R) using [3H]nepadutant as a radioligand; procedure, shortened: as §1
T2 sequence (whole entry): T1 sequence (whole entry) with F266Y

[4] = system: Substance-K receptor (Homo sapiens), P21452 [Y269F]; experiment: Binding affinity against Y269F human neurokinin-2 receptor (hNK-2R) using [3H]nepadutant as a radioligand; procedure, shortened: as §1
Chain of Substance-K receptor (Homo sapiens), P21452 [Y269F] (P21452 whole entry Y269F): as the sequence (P21452 whole entry N110A) above, with A110N, Y269F counted along it

[5] = system: T3, Substance-K receptor (Homo sapiens), P21452 [W263A]; experiment: Binding affinity against W263A human neurokinin-2 receptor (hNK-2R) using [3H]SR-48,968 as a radioligand
T3 sequence (whole entry): T1 sequence (whole entry) with W263A, F266Y
Procedure, shortened: (§2)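 Radioligand [3H]SR48968 was incubated for 30 min at 20 °C with membranes from stably transfected wild-type or mutant hNK-2R cells, in Tris-HCl 50 mM pH 7.4 buffer with protease inhibitors, NaCl, MnCl2 and BSA. Test ligands ranged 0.3 pM–10 μM, with nonspecific binding in 1 mM unlabeled ligand. Filtration through PEI-soaked filters was followed by scintillation counting. pKi was derived by curve fitting, duplicate determinations.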

[6] = system: Substance-K receptor (Homo sapiens), P21452 [Y169A]; experiment: Binding affinity against Y169A human neurokinin-2 receptor (hNK-2R) using [3H]nepadutant as a radioligand; procedure, shortened: as §1
Chain of Substance-K receptor (Homo sapiens), P21452 [Y169A] (P21452 whole entry Y169A): as the sequence (P21452 whole entry N110A) above, with A110N, Y169A counted along it

[7] = system: Substance-K receptor (Homo sapiens), P21452 [Y289T]; experiment: Binding affinity against Y289T human neurokinin-2 receptor (hNK-2R) using [3H]nepadutant as a radioligand; procedure, shortened: as §1
Chain of Substance-K receptor (Homo sapiens), P21452 [Y289T] (P21452 whole entry Y289T): as the sequence (P21452 whole entry N110A) above, with A110N, Y289T counted along it

[8] = system: T4, Substance-K receptor (Homo sapiens), P21452 [C167A]; experiment: Binding affinity against C167A human neurokinin-2 receptor (hNK-2R) using [3H]nepadutant as a radioligand; UB is Undetectable Binding; procedure, shortened: as §1
T4 sequence (whole entry): T1 sequence (whole entry) with C167A, F266Y

[9] = system: T3, Substance-K receptor (Homo sapiens), P21452 [W263A]; experiment: Binding affinity against W263A human neurokinin-2 receptor (hNK-2R) using [3H]nepadutant as a radioligand; UB is Undetectable Binding; procedure, shortened: as §1
[10] = system: T4, Substance-K receptor (Homo sapiens), P21452 [C167A]; experiment: Binding affinity against C167A human neurokinin-2 receptor (hNK-2R) using [3H]SR-48,968 as a radioligand; procedure, shortened: as §2
[11] = system: Substance-K receptor (Homo sapiens), P21452 [F293A]; experiment: Binding affinity against F293A human neurokinin-2 receptor (hNK-2R) using [3H]nepadutant as a radioligand; procedure, shortened: as §1
Chain of Substance-K receptor (Homo sapiens), P21452 [F293A] (P21452 whole entry F293A): as the sequence (P21452 whole entry N110A) above, with A110N, F293A counted along it

[12] = system: Substance-K receptor (Homo sapiens), P21452 [Q109A]; experiment: Binding affinity against Q109A human neurokinin-2 receptor (hNK-2R) using [3H]nepadutant as a radioligand; procedure, shortened: as §1
Chain of Substance-K receptor (Homo sapiens), P21452 [Q109A] (P21452 whole entry Q109A): as the sequence (P21452 whole entry N110A) above, with Q109A, A110N counted along it

CC(=O)N[C@@H]1[C@@H](O)[C@H](O)[C@@H](CO)O[C@H]1NC(=O)C[C@@H]1NC(=O)[C@H](CC(C)C)NC(=O)[C@@H]2CNC(=O)C[C@H](NC1=O)C(=O)N[C@@H](Cc1c[nH]c3ccccc13)C(=O)N[C@@H](Cc1ccccc1)C(=O)N2 (cyclo(D(NH(β-GlcNAc))DWF[Dap]L); lactam 2-5)
UB [1]: inactive | KD/Ki [2]: 16.3 nM | KD/Ki [3]: 4 nM | KD/Ki [4]: 1.7 nM | KD/Ki [5]: 502 nM | KD/Ki [6]: 4.1 nM | KD/Ki [7]: 11.2 nM | UB [8]: inactive | UB [9]: inactive | KD/Ki [10]: > 10000 nM | KD/Ki [11]: 7.4 nM | KD/Ki [12]: 0.85 nM
